Only some compounds are listed: those with a hit (about 2% of all), similar ones and a draw of the others.
NR2E3 ag-1 – agonists of human NR2E3 nuclear receptor. Q9Y5X4. CHO-S Gal4-NCOR/VP16-NR2E3 two-hybrid, luciferase. inhibition of corepressor binding, % at 3.98 µM. actives 0.35% (n = 360,000);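 active means inhibition above the mean of all tested compounds plus 3 SD, cut at about 70% in these data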;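 further: higher means lower luciferase signal from less NR2E3 corepressor binding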
Target sequence (Q9Y5X4 whole entry, looked up, the tested form may be a part): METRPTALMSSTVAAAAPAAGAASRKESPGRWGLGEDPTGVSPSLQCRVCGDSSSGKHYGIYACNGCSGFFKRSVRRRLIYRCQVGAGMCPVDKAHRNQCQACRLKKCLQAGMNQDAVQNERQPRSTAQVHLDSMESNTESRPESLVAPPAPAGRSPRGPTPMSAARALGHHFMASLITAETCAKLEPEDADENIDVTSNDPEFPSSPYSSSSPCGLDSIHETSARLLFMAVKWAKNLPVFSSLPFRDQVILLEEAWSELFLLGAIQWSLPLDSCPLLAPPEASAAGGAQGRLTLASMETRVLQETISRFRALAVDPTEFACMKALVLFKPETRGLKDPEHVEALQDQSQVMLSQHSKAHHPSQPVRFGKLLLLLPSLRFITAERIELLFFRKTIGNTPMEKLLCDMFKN
HIF act – HIF pathway transcriptional activation | AID 1910 | U2OS HRE-luciferase reporter, luminescence; normalized: DMSO 0%, desferrioxamine 100% | actives 0.32% (n = 300,000) | activation, % at 7.5 µM (by protocol);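 active means mean activation of at least 10% of the iron chelator positive control signal, with at least half of replicates also reaching 10%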
TROY signal inh – inhibitors of TROY-dependent NF-kB signaling | actives 0.98% (n = 360,000) | Q293 LMP1-TROYcd NF-kB luciferase reporter, 4 h | inhibition, % at 10 µM;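 active means compounds whose plate-normalised and pattern-corrected inhibition of the luciferase reporter signal at the single screening dose is 50% or more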
NR2E3 ag-2 – NR2E3 (human) agonism; Q9Y5X4; GST-NR2E3/biotin-RetCOR TR-FRET, 1536-well; inhibition of corepressor binding, % at 4.78 µM; actives 0.12% (n = 320,000); AID 2300;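 active means percent inhibition above the cutoff of mean plus 3 SD of all tested compounds, set per screening campaign, cut at about 20% in these data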
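System: GST-tagged NR2E3 plus biotinylated RetCOR corepressor; Amount: 1.35 nM GST-tagged NR2E3 final; Dosing: single nominal compound dose of 4.8 µM; Schedule: 5 h incubation at 4 °C; Technique: TR-FRET with europium anti-GST and streptavidin-D2, 340 nm excitation; Controls: biotin wells as high control, 0.6% DMSO wells as low control.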
LMP1 NFkB inh – inhibitors of Epstein-Barr LMP1-induced NF-kappaB reporter. AID 504558. inhibition, % at 12.5 µM. actives 0.69% (n = 350,000). LMP1-induced NF-kappaB luciferase reporter cells, luminescence; in the data active means inhibition above about 41%
NR2E3 ag confirm – NR2E3 agonism confirmed in two-hybrid assay; shares compounds with NR2E3 ag-1; CHO-S mammalian two-hybrid NR2E3-NCOR, luciferase luminescence; inhibition, % at 3.98 µM; actives 51% (n = 2,300);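 active means average inhibition above a cutoff equal to the mean inhibition of all tested compounds plus one SD, cut at about 70% in these data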
GAL4-VP16 luc – reduces GAL4-VP16 reporter signal in NR2E3 counterscreen; actives 29% (n = 2,300); AID 624379; shares compounds with NR2E3 ag-1; CHO-S GAL4-VP16 luciferase reporter, luminescence; inhibition, % at 3.98 µM;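 active means mean inhibition above a cutoff equal to the average over all tested compounds plus one standard deviation, cut at about 70% in these data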;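 further: luciferase from a UAS reporter driven by GAL4-VP16 transactivation; higher means less reporter light so more repression of VP16 activity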
Each line names hits and unclear results; the compound was inactive in the other large screens (follow-up assays come after a bar, where shown).

CC1CCC/C=C/C2CC(O)CC2C(O)/C=C/C(=O)O1 (configuration not stated)	NR2E3 ag-1 83 | NR2E3 ag confirm 99 | GAL4-VP16 luc inactive
COC(=O)C1=C(c2ccc(F)cc2F)C[C@@H]2CC[C@H]1N2C(=O)N1CCC(C)CC1	none (no result: HIF act)
CC(C)(C)c1ccc(CSc2cnn(C(C)(C)C)c(=O)c2Cl)cc1	NR2E3 ag-1 107 | NR2E3 ag confirm 100 | GAL4-VP16 luc 93
O=c1oc2ccccc2c(O)c1C(c1ccc([N+](=O)[O-])cc1)c1c(O)c2ccccc2oc1=O	none (no result: NR2E3 ag-2)
CCOC(=O)[C@]12Cc3cc(Cl)ccc3[C@H]1N(C1CCCCC1)C(=O)c1cc(OC)ccc12	NR2E3 ag-1 100, TROY signal inh 63 (no result: HIF act, NR2E3 ag-2, LMP1 NFkB inh) | NR2E3 ag confirm 99 | GAL4-VP16 luc 78
O=C1NCN(c2ccccc2)C12CCN(C(c1cccc3ccccc13)c1nnnn1C1CCCC1)CC2 (configuration not stated)	none (no result: HIF act, NR2E3 ag-2, LMP1 NFkB inh)
CC(C)c1ccc(C(c2c(O)c3ccccc3oc2=O)c2c(O)c3ccccc3oc2=O)cc1	NR2E3 ag-1 75, TROY signal inh 68 (no result: HIF act, NR2E3 ag-2) | NR2E3 ag confirm 91 | GAL4-VP16 luc inactive
C[C@H]1CCC[C@H](O)CCCCCc2cc(O)cc(O)c2C(=O)O1	none
CCC1(c2ccccc2)C(=O)NC(=S)NC1=O	none (no result: HIF act, NR2E3 ag-2)
CC1([N+](=O)[O-])COP(=O)(NC2CC2)OC1 (configuration not stated)	none (no result: HIF act, NR2E3 ag-2)
CNC(=O)Nc1ccc(C(=O)N/N=C\C23CC[C@@H](O)CC2(O)CC[C@@H]2[C@@H]3CCC3(C)C(C4=CC(=O)OC4)CCC23O)cc1 (some centres not stated)	none
Cn1cc(C(=O)OCC(=O)NC2(C#N)CCCC2)c2ccccc21	none (no result: HIF act)
CC(C)(O)/C=C/C(=O)C(C)(O)C1C(O)CC2(C)C3CC=C4C(C=C(O)C(=O)C4(C)C)C3(C)C(=O)CC12C (configuration not stated)	NR2E3 ag-1 79, TROY signal inh 70, LMP1 NFkB inh 45 (no result: HIF act, NR2E3 ag-2) | NR2E3 ag confirm inactive | GAL4-VP16 luc inactive
CN1[C@@H]2CCC[C@H]1CC(=O)C2	none (no result: HIF act, NR2E3 ag-2)
Cc1cc(OC(=O)c2ccco2)c2c3c(c(=O)oc2c1)CCCC3	NR2E3 ag-1 93 | NR2E3 ag confirm inactive | GAL4-VP16 luc inactive
COc1ccc(CC2C(=O)NC(C)C(=O)N(C)C3C(=O)N(C)C(Cc4ccc(O)c(c4)Oc4ccc(cc4)C3O)C(=O)NC(C)C(=O)NC(C)C(=O)N2C)cc1 (configuration not stated)	NR2E3 ag-1 102, TROY signal inh 87, LMP1 NFkB inh 85 (no result: HIF act, NR2E3 ag-2) | NR2E3 ag confirm 100 | GAL4-VP16 luc 100
C[C@H]1[C@@H](OS(=O)(=O)O)C[C@@H]2C[C@H]([C@@H](O)c3cc(=O)[nH]c(=O)[nH]3)NC3=NC[C@H]1N32	NR2E3 ag-1 101, LMP1 NFkB inh 72 (no result: HIF act, NR2E3 ag-2) | NR2E3 ag confirm 99 | GAL4-VP16 luc 82
C=CCC1(CCCCC)C(=O)NC(=S)NC1=O	none (no result: HIF act, NR2E3 ag-2)
COC(=O)C1=C(c2ccc(F)cc2F)C[C@@H]2CC[C@H]1N2C(=O)NCCOc1ccccc1Cl	none (no result: HIF act)
Cc1ccccc1CCNCc1cc2cccc(C)c2[nH]c1=O	none

Screening results: PubChem, several laboratories
